Columns and labels:
[1] = biological target: T1, Alpha-2A adrenergic receptor (Homo sapiens, UniProt P08913); assay: In vitro binding affinity towards alpha-2A adrenergic receptor of human clone in radioligand binding assay
T1 sequence (P08913 whole entry): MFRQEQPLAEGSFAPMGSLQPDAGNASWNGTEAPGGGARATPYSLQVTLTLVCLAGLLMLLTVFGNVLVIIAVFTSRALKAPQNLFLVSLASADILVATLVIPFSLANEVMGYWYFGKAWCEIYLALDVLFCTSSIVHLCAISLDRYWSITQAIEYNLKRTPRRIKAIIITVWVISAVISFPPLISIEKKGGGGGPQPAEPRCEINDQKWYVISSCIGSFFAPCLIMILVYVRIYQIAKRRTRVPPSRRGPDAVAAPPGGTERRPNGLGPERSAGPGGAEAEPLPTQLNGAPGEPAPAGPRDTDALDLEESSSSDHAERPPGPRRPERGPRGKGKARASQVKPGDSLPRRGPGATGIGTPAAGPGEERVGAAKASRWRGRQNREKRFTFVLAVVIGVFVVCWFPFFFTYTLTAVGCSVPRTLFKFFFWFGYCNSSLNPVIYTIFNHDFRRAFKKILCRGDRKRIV

[2] = species: Canis familiaris; assay: Ratio of MAP ED delta20 to that of IUP ED delta5
[3] = tested on: Canis familiaris; assay: Uroselectivity was determined by measuring effective dose required for 5 mmHg increase of intraurethral pressure (IUP) in vivo in dog; format: functional, Canis lupus familiaris
Method in brief: (§1)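 Dog model recording intraurethral pressure (IUP) and mean arterial pressure (MAP) simultaneously. Increasing iv doses given, maximal effect of each dose taken. Doses giving a 5 mmHg rise in IUP (ED Δ5) or 20 mmHg rise in MAP (ED Δ20) were calculated, in nmol/kg ± SEM, n ≥ 4 (2 or 3 where footnoted).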

[4] = biological target: T2, Alpha-1A adrenergic receptor (Oryctolagus cuniculus) (UniProt O02824); assay: Functional agonism of the compounds to constrict tissue containing the alpha-1A adrenergic receptor in rabbit urethra; format: tissue-based
T2 sequence (whole entry): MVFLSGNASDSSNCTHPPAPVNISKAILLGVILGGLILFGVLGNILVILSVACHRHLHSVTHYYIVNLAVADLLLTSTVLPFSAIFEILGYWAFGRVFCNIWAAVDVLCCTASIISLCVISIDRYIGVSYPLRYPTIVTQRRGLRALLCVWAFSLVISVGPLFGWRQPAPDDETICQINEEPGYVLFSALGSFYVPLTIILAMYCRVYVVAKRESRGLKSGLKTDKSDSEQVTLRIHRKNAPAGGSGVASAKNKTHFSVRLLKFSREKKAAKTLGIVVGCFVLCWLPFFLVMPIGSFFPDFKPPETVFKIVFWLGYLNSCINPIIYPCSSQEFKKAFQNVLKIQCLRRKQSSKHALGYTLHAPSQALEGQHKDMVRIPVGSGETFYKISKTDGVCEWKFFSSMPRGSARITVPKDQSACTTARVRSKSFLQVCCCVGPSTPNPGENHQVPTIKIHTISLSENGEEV
Method in brief: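 α1-agonist dose–response curves in isolated tissue: rabbit urethra (α1A), rat spleen (α1B), rat aorta (α1D). Agonist potency and efficacy read from the concentration–response curves.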

[5] = tested on: Canis familiaris; assay: Uroselectivity was determined by measuring effective dose required for 20 mmHg increase of mean arterial pressure (MAP) in vivo in dog; format: functional, Canis lupus familiaris, Artery; method in brief: as §1
[6] = biological target: Alpha adrenergic receptor 1A and 1B (Rattus norvegicus) (UniProt P15823+P43140); assay: Selectivity is ratio of pKi (binding affinity) of alpha-1B receptor to that of alpha-1A receptor.; format: protein assay
[7] = biological target: T3, Alpha-1D adrenergic receptor (Rattus norvegicus, UniProt P23944); assay: In vitro binding affinity towards alpha-1D adrenergic receptor of rat clone in radioligand binding assay
T3 sequence (P23944 whole entry): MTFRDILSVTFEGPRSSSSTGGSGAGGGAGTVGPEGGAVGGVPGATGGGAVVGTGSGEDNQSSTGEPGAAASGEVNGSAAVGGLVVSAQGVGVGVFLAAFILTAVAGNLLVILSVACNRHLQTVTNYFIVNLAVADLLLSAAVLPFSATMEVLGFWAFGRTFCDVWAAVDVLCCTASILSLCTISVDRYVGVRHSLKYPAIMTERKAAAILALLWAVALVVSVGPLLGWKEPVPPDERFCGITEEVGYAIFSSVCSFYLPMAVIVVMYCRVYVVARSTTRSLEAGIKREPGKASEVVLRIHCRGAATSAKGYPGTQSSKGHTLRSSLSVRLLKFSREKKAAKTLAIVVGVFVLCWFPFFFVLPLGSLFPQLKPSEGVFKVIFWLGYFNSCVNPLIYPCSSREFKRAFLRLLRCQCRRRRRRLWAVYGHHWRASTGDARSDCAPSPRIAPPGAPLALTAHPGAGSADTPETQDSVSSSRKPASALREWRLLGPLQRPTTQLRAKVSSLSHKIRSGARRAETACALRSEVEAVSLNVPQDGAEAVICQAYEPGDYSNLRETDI
Method in brief: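 Radioligand binding at α1 subtypes: α1A from rat submaxillary gland, α1B hamster clone, α1D rat clone. Run essentially per an earlier method.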

[8] = Relative affinities for alpha-2a and alpha-1A receptors
[9] = biological target: T4, Alpha-1B adrenergic receptor (Rattus norvegicus) (UniProt P15823); assay: Functional agonism of the compounds to constrict tissue containing the alpha-1B adrenergic receptor in rat spleen; format: tissue-based
T4 sequence (whole entry): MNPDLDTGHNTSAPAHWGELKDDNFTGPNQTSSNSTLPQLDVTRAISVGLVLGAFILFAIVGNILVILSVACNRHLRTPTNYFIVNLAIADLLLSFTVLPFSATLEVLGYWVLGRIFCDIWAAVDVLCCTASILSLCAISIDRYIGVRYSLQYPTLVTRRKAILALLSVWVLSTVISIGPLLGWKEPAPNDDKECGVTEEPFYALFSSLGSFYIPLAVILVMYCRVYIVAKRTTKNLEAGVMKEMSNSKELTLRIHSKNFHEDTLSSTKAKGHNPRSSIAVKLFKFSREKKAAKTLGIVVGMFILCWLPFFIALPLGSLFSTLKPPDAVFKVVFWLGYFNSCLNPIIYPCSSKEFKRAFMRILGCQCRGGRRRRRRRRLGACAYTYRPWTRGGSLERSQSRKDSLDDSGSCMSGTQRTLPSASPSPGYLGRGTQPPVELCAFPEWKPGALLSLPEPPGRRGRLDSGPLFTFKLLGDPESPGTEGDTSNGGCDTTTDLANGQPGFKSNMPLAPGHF
Method in brief: (§2)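 Agonist dose–response curves were run on isolated tissue: rabbit urethra for α1A, rat spleen for α1B, and rat aorta for α1D.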

[10] = biological target: T5, Alpha-1D adrenergic receptor (Rattus norvegicus) (UniProt P23944); assay: Functional agonism of the compounds to constrict tissue containing the alpha-1D adrenergic receptor in rat aorta; format: tissue-based; method in brief: as §2
T5 sequence (whole entry): T3 sequence (P23944 whole entry)

[11] = Selectivity is ratio of efficacy of Alpha-1D to that of alpha-1A adrenoceptor; format: functional

Alpha adrenergic receptor 1A and 1B (Rattus norvegicus), sequence (P43140 whole entry, looked up, one chain of several): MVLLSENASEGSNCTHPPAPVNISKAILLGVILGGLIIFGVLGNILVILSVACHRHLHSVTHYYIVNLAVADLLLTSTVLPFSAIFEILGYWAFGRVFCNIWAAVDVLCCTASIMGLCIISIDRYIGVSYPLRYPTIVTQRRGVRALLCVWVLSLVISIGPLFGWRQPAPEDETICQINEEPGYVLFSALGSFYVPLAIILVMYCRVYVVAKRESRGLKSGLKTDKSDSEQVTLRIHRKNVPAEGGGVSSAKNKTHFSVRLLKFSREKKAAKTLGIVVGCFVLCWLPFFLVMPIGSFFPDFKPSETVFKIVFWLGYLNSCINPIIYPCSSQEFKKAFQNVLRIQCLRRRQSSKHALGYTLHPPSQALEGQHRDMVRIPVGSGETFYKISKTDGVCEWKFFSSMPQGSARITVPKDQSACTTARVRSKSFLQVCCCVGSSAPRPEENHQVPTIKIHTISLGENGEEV

| SMILES | Ki [1] [nM] | Ratio [2] | ED delta5 [3] [nM/kg] | pD2 [4] | ED delta20 [5] [nM/kg] | Selectivity [6] | Ki [7] [nM] | Selectivity [8] | pD2 [9] | pD2 [10] | Selectivity [11] |
| --- | --- | --- | --- | --- | --- | --- | --- | --- | --- | --- | --- |
| O=S(=O)(CC(F)(F)F)Nc1cccc2c1CCCC2c1c[nH]cn1 (single isomer, unassigned; (+)) | 955 | 3 | 156 | 5.73 | 450 | > 80 | > 10000 | 8 |  |  |  |
| CN(c1cccc2c1CCCC2c1c[nH]cn1)S(C)(=O)=O (stereo not given) | 85.1 | 2.5 |  | 6.16 | 225.3 | > 50 |  | 0.4 | 5.65 |  |  |
| COc1ccc(OC)c(C(O)CN)c1 (stereo not given) [DESGLYMIDODRINE] | 1450 | 1.3 | 205 | 5.15 | 250 | 3 | 1660 | 0.7 | 4.07 | 5.73 | 1 |
| O=C(Nc1cccc2c1CCCC2c1c[nH]cn1)C(F)(F)F (stereo not given) | 309 | 1.1 | 188 | 6.28 | 216 | 60 |  | 2 | 5.47 |  |  |
| CC(N)C(O)c1ccccc1 (stereo not given) [PHENYLPROPANOLAMINE] | 275 | 0.4 | 1100 | 3.63 | 330 | 1 | 8510 | 0.03 | 3.55 | 4.12 | 0.2 |

From ChEMBL document CHEMBL1148329, “Synthesis and structure-activity studies on N-[5-(1H-imidazol-4-yl)-5,6,7,8-tetrahydro-1-naphthalenyl]methanesulfonamide, an imidazole-containing alpha(1A)-adrenoceptor agonist” (J Med Chem, 2004)
